Measurements: ChEMBL document CHEMBL1140948, “Malaria-infected mice are cured by a single oral dose of new dimeric trioxane sulfones which are also selectively and powerfully cytotoxic to cancer cells” (J Med Chem, 2009)
pIC50: −log10 of the molar value.

Assays:
[1] = Partition coefficient, log P of the compound; format: physicochemical; settings: octanol/water
[2] = tested on: Mus musculus; assay: Toxicity in Plasmodium berghei ANKA infected BALB/c mice (Mus musculus) assessed as induction of adverse effects at 144 mg/kg, perorally administered as single dose; format: organism-based; set-up: dose 144 mg/kg, route oral; settings: in vivo, po
How it was run: (§1)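 Male 5-week-old mice of about 22 g, infected i.p. on day 0 with 2 × 10^7 P. berghei ANKA-parasitized erythrocytes. At 24 h they received one oral dose in 7:3 Tween 80:ethanol diluted with water, 5 mice per group. Animals were watched to day 30 for overt toxicity and behavioral change.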

[3] = tested on: HL-60; assay: Cytotoxicity against human HL60 cells after 72 hrs by MTS assay; format: functional, cell-based; settings: HL-60, 72 h
How it was run: (§2)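 Exposed to a range of compound concentrations for 72 hr. Viability by MTS/PMS, absorbance at 490 nm. IC50 from logistic dose-response fits, mean of at least three experiments ± SEM.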

[4] = tested on: UACC-62; assay: Cytotoxicity against human UACC62 cells after 72 hrs by SRB assay; format: functional, cell-based; settings: UACC-62, 72 h
How it was run: (§3)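 Then 72 hr with a range of compound concentrations. Fixed overnight at 4 °C in 10% TCA, stained 30 min with 0.057% w/v sulforhodamine B in 1% acetic acid, dye solubilised in 10 mM Tris base, read at 510 nm.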

[5] = tested on: HeLa; assay: Cytotoxicity against human HeLa cells after 72 hrs by SRB assay; format: functional, cell-based; how it was run: as §3
[6] = tested on: MEF; assay: Cytotoxicity against mouse wild type MEF cells after 72 hrs by SRB assay; format: cell-based
How it was run: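 Non-cancerous immortalized fibroblasts grown in DMEM with 10% FBS and 1% pen/strep at 37 °C, 5% CO2, allowed ≥5 h to attach. Dosed over a concentration range for 72 hr. Biomass by SRB: TCA fixation overnight at 4 °C, 0.057% SRB stain for 30 min, Tris solubilisation, A510. IC50 by logistic curve fitting, at least three experiments ± SEM.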

[7] = tested on: Mus musculus; assay: Toxicity in Plasmodium berghei ANKA infected perorally dosed BALB/c mice (Mus musculus) assessed as induction of behavioral changes administered as single dose; format: organism-based; settings: in vivo, po; how it was run: as §1
[8] = Cytotoxicity against human Hs888Lu cells after 72 hrs by SRB assay; format: cell-based
How it was run: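 Non-cancerous immortalized fibroblasts grown in DMEM with 10% FBS and 1% pen/strep at 37 °C, 5% CO2, allowed ≥5 h to attach. Dosed over a concentration range for 72 hr. IC50 by logistic curve fitting, at least three experiments ± SEM.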

[9] = tested on: U-937; assay: Cytotoxicity against human U937 cells after 72 hrs by MTS assay; format: functional, cell-based; settings: U-937, 72 h; how it was run: as §2
[10] = tested on: SK-MEL-5; assay: Cytotoxicity against human SK-MEL-5 cells after 72 hrs by SRB assay; format: functional, cell-based; settings: SK-MEL-5, 72 h; how it was run: as §3
[11] = tested on: Plasmodium berghei; assay: Antiplasmodial activity as survival in Plasmodium berghei ANKA infected BALB/c mice (Mus musculus) after single 13 mg/kg peroral dose; format: functional; settings: route oral
[12] = tested on: Plasmodium berghei; assay: Antiplasmodial activity as survival in Plasmodium berghei ANKA infected BALB/c mice (Mus musculus) at 30 mg/kg peroral dose; format: functional; settings: route oral
[13] = tested on: Plasmodium berghei; assay: Antiplasmodial activity as reduced parasitaemia in Plasmodium berghei ANKA infected BALB/c mice (Mus musculus) at 30 mg/kg peroral dose; format: functional; set-up: scale not given: the % may be the effect or the level left; settings: route oral

With `CCN(CC)C(=O)OCc1ccc(S(=O)(=O)CC(C[C@H]2O[C@@H]3C[C@]4(C)CC[C@H]5[C@H](C)CC[C@@H]([C@H]2C)[C@@]35OO4)C[C@H]2O[C@@H]3C[C@]4(C)CC[C@H]5[C@H](C)CC[C@@H]([C@H]2C)[C@@]35OO4)cc1` the logP ([1]; read-out: logP) was 8.3.

With `C[C@H]1[C@@H](CC(C[C@H]2O[C@@H]3C[C@]4(C)CC[C@H]5[C@H](C)CC[C@@H]([C@H]2C)[C@@]35OO4)CS(=O)(=O)c2ccc(COC(=O)N(C)C)cc2)O[C@@H]2C[C@]3(C)CC[C@H]4[C@H](C)CC[C@@H]1[C@@]24OO3` the Activity [2] was “Non-toxic”, the pIC50 [3] was 7.22 and the pIC50 [4] was 7.40. For the same compound, the pIC50 [5] was 6.96, the logP ([1]; read-out: logP) was 7.6 and the pIC50 [6] was under 4.30. For the same compound, the Activity [7] was “Non-toxic”, the pIC50 [8] was under 4.30 and the pIC50 [9] was 6.55. The pIC50 [10] was 7.22.

For `CCOP(=O)(OCC)OCc1ccc(S(=O)(=O)CC(C[C@H]2O[C@@H]3C[C@]4(C)CC[C@H]5[C@H](C)CC[C@@H]([C@H]2C)[C@@]35OO4)C[C@H]2O[C@@H]3C[C@]4(C)CC[C@H]5[C@H](C)CC[C@@H]([C@H]2C)[C@@]35OO4)cc1`, the logP ([1]; read-out: logP) was 8.8.

Work on `C[C@H]1[C@@H](CC(C[C@H]2O[C@@H]3C[C@]4(C)CC[C@H]5[C@H](C)CC[C@@H]([C@H]2C)[C@@]35OO4)CS(=O)(=O)CCCCCCO)O[C@@H]2C[C@]3(C)CC[C@H]4[C@H](C)CC[C@@H]1[C@@]24OO3` yielded a logP [1] of 9.5.

Compound `C[C@H]1[C@@H](CC(C[C@H]2O[C@@H]3C[C@]4(C)CC[C@H]5[C@H](C)CC[C@@H]([C@H]2C)[C@@]35OO4)CS(=O)(=O)c2ccc(CO)cc2)O[C@@H]2C[C@]3(C)CC[C@H]4[C@H](C)CC[C@@H]1[C@@]24OO3` has a pIC50 [3] of 6.89, a pIC50 [4] of 7.52 and a pIC50 [5] of 5.96. For the same compound, the logP ([1]; read-out: logP) was 7, the pIC50 [6] was under 4.30 and the pIC50 [8] was under 4.30. For the same compound, the pIC50 [9] was 6.55 and the pIC50 [10] was 6.85.

`C[C@H]1[C@@H](CC(C[C@H]2O[C@@H]3C[C@]4(C)CC[C@H]5[C@H](C)CC[C@@H]([C@H]2C)[C@@]35OO4)CS(=O)(=O)Cc2ccc(F)cc2)O[C@@H]2C[C@]3(C)CC[C@H]4[C@H](C)CC[C@@H]1[C@@]24OO3` showed a logP ([1]; read-out: logP) of 7.8.

In the case of `COc1cccc2c1C(=O)c1c(O)c3c(c(O)c1C2=O)C[C@@](O)(C(=O)CO)C[C@@H]3O[C@H]1C[C@H](N)[C@H](O)[C@H](C)O1` [DOXORUBICIN], the pIC50 [6] was 5.47.

Compound `Cl.OC(c1cc(C(F)(F)F)nc2c(C(F)(F)F)cccc12)C1CCCCN1` (configuration not stated) [MEFLOQUINE HYDROCHLORIDE] has a Survival [11] of 11 days.

With `CC(C)(N)CNC(=O)C[C@H]1CC[C@]2(CC1)OO[C@]1(O2)C2CC3CC(C2)CC1C3` [OZ277] the Survival [12] was 10.7 days and the Activity [13] was 99.95%.

`C[C@H]1[C@H](OC(=O)CCC(=O)[O-])O[C@@H]2O[C@@]3(C)CC[C@H]4[C@H](C)CC[C@@H]1[C@@]24OO3.[Na+]` [SODIUM ARESUNATE] gave a Survival [12] of 7.6 days.
